Broadly, the inhibition is the share of the control response that was lost under treatment. By pIC50 is commonly meant −log10 of the IC50, conventionally taken in molar units.

Inhibition and IC50 data for 42 molecules are collected here from ChEMBL document CHEMBL4825676, “Design and biological evaluation of cinnamic and phenylpropionic amide derivatives as novel dual inhibitors of HIV-1 protease and reverse transcriptase” (Eur J Med Chem, 2021).

The subject of experiment [1] is Human immunodeficiency virus 1. Kind of experiment: Antiviral activity against HIV1 NL4-3 VSV-G pseudotyped virus infected in human SUP-T1 cells assessed as inhibition of early stage viral production at 10 uM measured after 48 hrs by luciferase assay relative to control. It is filed as functional. Conditions: Human immunodeficiency virus 1, NL4-3, SUP-T1. The procedure, abridged:
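Early-stage assay: SupT1 cells (1 × 10⁵/mL) were infected with VSV-G-pseudotyped HIV-1(NL4-3), and compounds were added afterward, with final DMSO held at 1% (v/v). After 48 h the cells were lysed and firefly luciferase activity was measured. Quintuplicate; inhibition at one fixed concentration and EC50.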

Experiment [2] relates to Human immunodeficiency virus 1. Kind of experiment: Antiviral activity against HIV1 NL4-3 Env-deficient VSV-G pseudotyped virus infected in human SUP-T1 cells assessed as inhibition of late stage viral production when host cells were infected with compound pretreated viral particles at 10 uM measured after 48 hrs by luciferase assay relative to control. It is filed as functional. As to conditions: Human immunodeficiency virus 1, NL4-3, SUP-T1. The procedure, abridged:
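Late-stage assay: VSV-G pseudotyped HIV-1 was made by co-transfecting 293T cells with pNL4-3-E⁻R⁻ (or DRV-resistant variants) plus pHCMV-G. Inhibitors in DMSO were added to the medium 5 h post-transfection. After 48 h at 37 °C, supernatant virus infected SupT1 cells for 48 h, and luciferase was read in the newly infected cells. Quintuplicate; inhibition at one fixed concentration and EC50.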

Experiment [3] deals with Human immunodeficiency virus type 1 protease (Human immunodeficiency virus 1, UniProt Q72874). Description: Inhibition of wild type HIV1 protease expressed in Escherichia coli using Arg-Glu (EDANS)-Ser-Gln-Asn-Tyr-Pro-Ile-Val-Gln-Lys(DABCYL)-Arg as substrate preincubated for 20 to 30 mins followed by substrate addition and measured for 10 mins by FRET assay. The procedure, abridged:
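Recombinant HIV-1 PR was expressed in E. coli and purified. It was mixed with inhibitor (DMSO stock) for 20–30 min at room temperature before addition of the EDANS/DABCYL-labelled peptide. Buffer: 0.1 M sodium acetate, 1 M NaCl, 1 mM EDTA, 1 mM DTT, 2% DMSO, 1 mg/mL BSA, pH 4.7. Triplicate; mean of three independent experiments.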

Experiment [4] has as its target Human immunodeficiency virus type 1 reverse transcriptase (Human immunodeficiency virus 1, UniProt Q72547). Description: Inhibition of wild type HIV-1 NL4-3 reverse transcriptase using random mRNA as template and GADPH as primer measured at 42 degreeC for 5 mins, 95 degreeC for 10sec and 60 degreeC for 60 sec by qRT-PCR analysis. Background: In qPCR the cycle at which signal appears reflects the starting amount.

pIC50: −log10 of the molar value.

As to `CC(C)CN(C[C@@H](O)[C@H](Cc1ccccc1)NC(=O)O[C@H]1CO[C@H]2OCC[C@H]21)S(=O)(=O)c1ccc(N)cc1`, the inhibition at 10 µM in experiment [1] came out at 2%; in experiment [2], 99%.

Turning to `COc1ccc(S(=O)(=O)N(CC(C)C)C[C@@H](O)[C@H](Cc2ccccc2)NC(=O)/C=C/c2ccc(O)c(OC)c2)cc1`, the pIC50 is 8.53 in experiment [3] and 6.84 in experiment [4].

Take `COc1cc(CCC(=O)N[C@@H](Cc2ccccc2)[C@H](O)CN(CC(C)C)S(=O)(=O)c2ccc(N)cc2)ccc1O`: the pIC50 is 9.24 in experiment [3] and 7.50 in experiment [4].

Consider `COc1cc(CCC(=O)N[C@@H](Cc2ccccc2)[C@H](O)CN(CC(C)C)S(=O)(=O)c2ccc(N)cc2)c(OC)cc1O`, for which the pIC50 in experiment [3] is 7.16; in experiment [4] it was 6.95.

Turning to `CCCN(C[C@@H](O)[C@H](Cc1ccccc1)NC(=O)CCc1cc(OC)c(O)cc1OC)S(=O)(=O)c1ccc(OC)cc1`, the pIC50 in experiment [3] is 7.06; in experiment [4], 8.19.

As to `COc1ccc(S(=O)(=O)N(C[C@@H](O)[C@H](Cc2ccccc2)NC(=O)/C=C/c2ccc(O)c(OC)c2)C2CC2)cc1`, the negative logarithm of the IC50 (pIC50) was 7.01 in experiment [3] and 7.36 in experiment [4].

As to `COc1cc(/C=C/C(=O)N[C@@H](Cc2ccccc2)[C@H](O)CN(CC(C)C)S(=O)(=O)c2ccc(SC)cc2)ccc1O`, the pIC50 in experiment [3] is 7.80; in experiment [4], 7.00.

As for `COc1ccc(S(=O)(=O)N(CC(C)C)C[C@@H](O)[C@H](Cc2ccccc2)NC(=O)/C=C/c2ccc(O)c(O)c2)cn1`, the negative logarithm of the IC50 (pIC50) is 8.54 in experiment [3] and 7.45 in experiment [4].

For the molecule `COc1ccc(S(=O)(=O)N(C[C@@H](O)[C@H](Cc2ccccc2)NC(=O)CCc2cc(OC)c(O)cc2OC)C2CC2)cc1`, the pIC50 in experiment [3] was 6.79; in experiment [4], 8.05.

Consider `COc1cc(/C=C/C(=O)N[C@@H](Cc2ccccc2)[C@H](O)CN(CC(C)C)S(=O)(=O)c2ccc(N)cc2)ccc1O`, for which the values for the negative logarithm of the IC50 (pIC50) in experiment [3] and in experiment [4] were 8.51 and 7.36, respectively.

For the molecule `COc1ccc(S(=O)(=O)N(C[C@@H](O)[C@H](Cc2ccccc2)NC(=O)CCc2cc(OC)c(O)cc2OC)C(C)C)cc1`, the pIC50 was 7.15 in experiment [3] and 6.52 in experiment [4].

In the case of `CC(C)CN(C[C@@H](O)[C@H](Cc1ccccc1)NC(=O)/C=C/c1ccc(O)c(O)c1)S(=O)(=O)c1ccc(N)cc1`, the pIC50 in experiment [3] was 9.70; in experiment [4] it was 8.12.

Turning to `COc1ccc(S(=O)(=O)N(CC(C)C)C[C@@H](O)[C@H](Cc2ccccc2)NC(=O)/C=C/c2cc(OC)c(O)c(OC)c2)cn1`, the pIC50 in experiment [3] was 7.16; in experiment [4], 7.94.

On to `COc1ccc(S(=O)(=O)N(CC(C)C)C[C@@H](O)[C@H](Cc2ccccc2)NC(=O)CCc2ccc(O)c(OC)c2)cn1`, for which the pIC50 is 9.80 in experiment [3] and 6.62 in experiment [4].

Regarding `COc1ccc(S(=O)(=O)N(C[C@@H](O)[C@H](Cc2ccccc2)NC(=O)CCc2ccc(O)c(O)c2)C2CC2)cc1`, the pIC50 was 8.39 in experiment [3] and 7.34 in experiment [4].

For `COc1ccc(S(=O)(=O)N(C[C@@H](O)[C@H](Cc2ccccc2)NC(=O)/C=C/c2ccc(O)c(OC)c2)C(C)C)cc1`, the results for the pIC50 in experiment [3] and in experiment [4] were 7.01 and 7.06, respectively.

Take `COc1ccc(S(=O)(=O)N(C[C@@H](O)[C@H](Cc2ccccc2)NC(=O)CCc2ccc(O)c(O)c2)C(C)C)cc1`: the pIC50 in experiment [3] was 8.83; in experiment [4], 7.69.

With `COc1ccc(S(=O)(=O)N(C[C@@H](O)[C@H](Cc2ccccc2)NC(=O)/C=C/c2cc(OC)c(O)c(OC)c2)C(C)C)cc1`, the figures for the pIC50 in experiment [3] and in experiment [4] were 6.28 and 6.70, respectively.

`COc1ccc(S(=O)(=O)N(C[C@@H](O)[C@H](Cc2ccccc2)NC(=O)/C=C/c2ccc(O)c(O)c2)C(C)C)cc1`: the pIC50 in experiment [3] and in experiment [4] was 7.27 in each case.

On to `CCCN(C[C@@H](O)[C@H](Cc1ccccc1)NC(=O)CCc1ccc(O)c(O)c1)S(=O)(=O)c1ccc(OC)cc1`, for which the negative logarithm of the IC50 (pIC50) in experiment [3] is 9.27; in experiment [4], 8.12.

Regarding `COc1cc(CCC(=O)N[C@@H](Cc2ccccc2)[C@H](O)CN(CC(C)C)S(=O)(=O)c2ccc(SC)cc2)c(OC)cc1O`, the values for the pIC50 in experiment [3] and in experiment [4] were 7.05 and 7.22, respectively.

Turning to `COc1ccc(S(=O)(=O)N(CC(C)C)C[C@@H](O)[C@H](Cc2ccccc2)NC(=O)CCc2cc(OC)c(O)cc2OC)cc1`, the values for the negative-log IC50 (pIC50) in experiment [3] and in experiment [4] were 6.98 and 7.14, respectively.

For the molecule `COc1cc(CCC(=O)N[C@@H](Cc2ccccc2)[C@H](O)CN(CC(C)C)S(=O)(=O)c2ccc(SC)cc2)ccc1O`, the negative-log IC50 (pIC50) in experiment [3] was 8.11; in experiment [4], 8.46.

Turning to `COc1cc(/C=C/C(=O)N[C@@H](Cc2ccccc2)[C@H](O)CN(CC(C)C)S(=O)(=O)c2ccc(SC)cc2)cc(OC)c1O`, the negative-log IC50 (pIC50) was 7.19 in experiment [3] and 7.29 in experiment [4].

Consider `COc1ccc(S(=O)(=O)N(C[C@@H](O)[C@H](Cc2ccccc2)NC(=O)CCc2ccc(O)c(OC)c2)C2CC2)cc1`, for which the results for the negative logarithm of the IC50 (pIC50) in experiment [3] and in experiment [4] were 7.49 and 6.55, respectively.

Take `COc1ccc(S(=O)(=O)N(CC(C)C)C[C@@H](O)[C@H](Cc2ccccc2)NC(=O)CCc2ccc(O)c(O)c2)cn1`: the figures for the negative logarithm of the IC50 (pIC50) in experiment [3] and in experiment [4] were 10.09 and 8.60, respectively.

Regarding `CSc1ccc(S(=O)(=O)N(CC(C)C)C[C@@H](O)[C@H](Cc2ccccc2)NC(=O)/C=C/c2ccc(O)c(O)c2)cc1`, the negative logarithm of the IC50 (pIC50) was 7.79 in experiment [3] and 7.67 in experiment [4].

Regarding `COc1ccc(S(=O)(=O)N(CC(C)C)C[C@@H](O)[C@H](Cc2ccccc2)NC(=O)/C=C/c2cc(OC)c(O)c(OC)c2)cc1`, the pIC50 is 7.88 in experiment [3] and 6.90 in experiment [4].

Take `COc1ccc(S(=O)(=O)N(CC(C)C)C[C@@H](O)[C@H](Cc2ccccc2)NC(=O)/C=C/c2ccc(O)c(O)c2)cc1`: the negative logarithm of the IC50 (pIC50) in experiment [3] is 9.80; in experiment [4], 7.39.

Regarding `CCCN(C[C@@H](O)[C@H](Cc1ccccc1)NC(=O)CCc1ccc(O)c(OC)c1)S(=O)(=O)c1ccc(OC)cc1`, the values for the pIC50 in experiment [3] and in experiment [4] were 8.77 and 6.63, respectively.

Take `COc1ccc(S(=O)(=O)N(C[C@@H](O)[C@H](Cc2ccccc2)NC(=O)CCc2ccc(O)c(OC)c2)C(C)C)cc1`: the negative-log IC50 (pIC50) in experiment [3] was 8.02; in experiment [4], 7.39.

In the case of `COc1ccc(S(=O)(=O)N(CC(C)C)C[C@@H](O)[C@H](Cc2ccccc2)NC(=O)CCc2cc(OC)c(O)cc2OC)cn1`, the negative-log IC50 (pIC50) was 7.37 in experiment [3] and 8.53 in experiment [4].

`COc1ccc(S(=O)(=O)N(C[C@@H](O)[C@H](Cc2ccccc2)NC(=O)/C=C/c2ccc(O)c(O)c2)C2CC2)cc1`: the negative-log IC50 (pIC50) in experiment [3] was 7.71; in experiment [4], 7.50.

As for `COc1ccc(S(=O)(=O)N(CC(C)C)C[C@@H](O)[C@H](Cc2ccccc2)NC(=O)/C=C/c2ccc(O)c(OC)c2)cn1`, the negative logarithm of the IC50 (pIC50) was 8.62 in experiment [3] and 6.91 in experiment [4].

With `CC(C)CN(C[C@@H](O)[C@H](Cc1ccccc1)NC(=O)CCc1ccc(O)c(O)c1)S(=O)(=O)c1ccc(N)cc1`, the pIC50 in experiment [3] was 9.25; in experiment [4], 8.02.

With `COc1ccc(S(=O)(=O)N(C[C@@H](O)[C@H](Cc2ccccc2)NC(=O)/C=C/c2cc(OC)c(O)c(OC)c2)C2CC2)cc1`, the pIC50 was 6.53 in experiment [3] and 7.47 in experiment [4].

Take `CCCN(C[C@@H](O)[C@H](Cc1ccccc1)NC(=O)/C=C/c1cc(OC)c(O)c(OC)c1)S(=O)(=O)c1ccc(OC)cc1`: the negative-log IC50 (pIC50) was 7.44 in experiment [3] and 7.04 in experiment [4].

Consider `COc1ccc(S(=O)(=O)N(CC(C)C)C[C@@H](O)[C@H](Cc2ccccc2)NC(=O)CCc2ccc(O)c(OC)c2)cc1`, for which the values for the negative logarithm of the IC50 (pIC50) in experiment [3] and in experiment [4] were 8.96 and 6.69, respectively.

As to `CCCN(C[C@@H](O)[C@H](Cc1ccccc1)NC(=O)/C=C/c1ccc(O)c(OC)c1)S(=O)(=O)c1ccc(OC)cc1`, the negative-log IC50 (pIC50) in experiment [3] is 7.62; in experiment [4], 6.97.

On to `COc1ccc(S(=O)(=O)N(CC(C)C)C[C@@H](O)[C@H](Cc2ccccc2)NC(=O)CCc2ccc(O)c(O)c2)cc1`, for which the pIC50 in experiment [3] was 9.41; in experiment [4], 8.46.

Consider `CCCN(C[C@@H](O)[C@H](Cc1ccccc1)NC(=O)/C=C/c1ccc(O)c(O)c1)S(=O)(=O)c1ccc(OC)cc1`, for which the pIC50 is 8.59 in experiment [3] and 7.27 in experiment [4].

As to `O=C1Nc2ccc(Cl)cc2[C@@](C#CC2CC2)(C(F)(F)F)O1` [EFAVIRENZ], the inhibition at 10 µM in experiment [1] worked out at 85%; in experiment [2], 15%.
